From ChEMBL document CHEMBL1150769, “Aroyl hydrazones of 2-phenylindole-3-carbaldehydes as novel antimitotic agents” (Bioorg Med Chem, 2008) come the findings set out here.

Calls of active or inactive are those of the source. The rule behind the calls is not given here.

Assay [1] has as its system MCF7. Nature of the assay: Antiproliferative activity against human MCF7 cells after 5 days by microplate assay. In kind it is functional, cell-based. The conditions noted are these: MCF7, 120 h. An outline of the steps:
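MCF-7 cells grown in EMEM with sodium pyruvate, gentamycin, NaHCO3, phenol red and 10% FCS; seeded in 96-well plates and grown 2–3 days at 37 °C, 5% CO2, then medium with compound (DMF stock; controls 0.1% DMF) for 5 days; glutaric dialdehyde fixation, 0.02% crystal violet stain, ethanol extraction, OD 578 nm; mean of two experiments, 16–24 replicates.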

For assay [2], the system named is MDA-MB-231. Nature of the assay: Antiproliferative activity against human MDA-MB-231 cells after 4 days by microplate assay. In kind it is functional, cell-based. Conditions: MDA-MB-231, 96 h. An outline of the steps: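 MDA-MB 231 cells grown in McCoy-5a with L-glutamine, gentamycin, NaHCO3 and 5% FCS; 2–3 days growth at 37 °C, 5% CO2 before compound in fresh medium (controls 0.1% DMF); about 4 days exposure; 1% glutaric dialdehyde fixation, 0.02% crystal violet, 70% EtOH elution, OD 578 nm; mean of two experiments with 16–24 replicates.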

Assay [3] concerns HL-60. The assay can be described thus: Antiproliferative activity against human HL60 cells after 48 hrs by MTT assay. The assay is classed as functional, cell-based. Conditions: HL-60, 48 h. A digest of the protocol:
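HL-60 human leukemia cells kept in log growth in RPMI 1640 with 10% FCS, penicillin G and streptomycin; treated for 48 h; growth read by MTT assay; IC50 = 50% and IC90 = 90% inhibition of cell growth; values given ± SD.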
For orientation: Tetrazolium dyes change colour on reduction, which living cells bring about.

The test system of assay [4] is U-87 MG. The assay can be described thus: Effect on cell morphology in human U87 MG cells assessed as disruption of microtubule network at 10 nM by confocal fluorescence microscopy. Conditions: U-87MG ATCC. The assay is classed as functional, cell-based. A digest of the protocol: (§1)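 U-87 MG cells at 75% confluence in chamber slides treated 3 h at 37 °C (EtOH vehicle); fixed in 4% paraformaldehyde, permeabilized with 1% Triton X-100; α-tubulin immunostained (Cy5 secondary), nuclei with SYTOX Green; imaged by confocal laser scanning microscopy.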

In assay [5] the test system is MDA-MB-231. Nature of the assay: Cell cycle arrest in human MDA-MB-231 cells assessed as increase in accumulation at G2/M phase after 24 hrs by flow cytometry. The assay is classed as functional, cell-based. An outline of the steps:
(§2)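 MDA-MB 231 cells at 70–80% confluence in 75 cm2 flasks exposed 24 h (DMF vehicle, 0.1% final); trypsinized, fixed in ice-cold 70% EtOH, DNA extraction buffer, propidium iodide stain ≥30 min at room temperature; 8000–15,000 events analysed by flow cytometry for sub-G1, G1/G0, S and G2/M fractions; representative of two experiments.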
On the technique in general: A flow cytometer gives signals particle by particle.

Assay [6] deals with MDA-MB-231. Nature of the assay: Cell cycle arrest in human MDA-MB-231 cells assessed as decrease in accumulation at G1/G0 phase after 24 hrs by flow cytometry. The assay is classed as functional, cell-based. An outline of the steps: as §2
The test system of assay [7] is HL-60. Nature of the assay: Induction of apoptosis in human HL60 cells assessed as increase in caspase 3 activation at 2.0 uM after 24 hrs. In kind it is functional.
The test system of assay [8] is HL-60. The assay can be described thus: Induction of apoptosis in human HL60 cells assessed as increase in caspase 9 activation at 1 uM after 24 hrs. In kind it is functional, cell-based.
Assay [9] has as its system HL-60. Nature of the assay: Induction of apoptosis in human HL60 cells assessed as increase in caspase 3 activation at 1 uM after 24 hrs. The assay is classed as functional, cell-based.
Assay [10] can be described thus: Inhibition of tubulin polymerization at 5 uM by microplate assay.
In assay [11] the test system is U373 MG. The assay can be described thus: Antiproliferative activity against human U373 MG cells at 200 nM after 100 hrs. In kind it is functional, cell-based. The conditions noted are these: U-373MG ATCC. A digest of the protocol:
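Confluent (resting) U-373 MG cultures exposed to compound, with DMSO solvent controls, for up to ~150 h; crystal violet staining of fixed cells at various times; effect expressed as cytocidal effect (%) versus time.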

Assay [12] relates to U-87 MG. The assay can be described thus: Effect on cell morphology in human U87 MG cells assessed as disruption of microtubule network at 50 nM by confocal fluorescence microscopy. The assay is classed as functional, cell-based. The conditions noted are these: U-87MG ATCC. An outline of the steps: as §1
Assay [13] relates to HL-60. The assay can be described thus: Induction of apoptosis in human HL60 cells assessed as increase in caspase 3 activation at 500 nM after 24 hrs. In kind it is functional, cell-based. A digest of the protocol: (§3)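 HL-60 cells (3 million at 5 × 10^5 cells/mL) treated 24 h at 37 °C, 5% CO2; hypotonic Hepes/DTT/EDTA/CHAPS lysates on ice; Ac-DMQD-AMC (1.0 μM final) cleaved 60 min at 30 °C; released AMC separated by RP-HPLC, quantified fluorometrically (ex 355 or 400, em 435 nm) against AMC standards; activity in pmol/min/mg; means of three experiments ± SD.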

Assay [14] concerns U373 MG. The assay can be described thus: Antiproliferative activity against human U373 MG cells at 50 nM after 72 hrs. The assay is classed as functional, cell-based. The conditions noted are these: U-373MG ATCC. A digest of the protocol: (§4)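 U-373 MG glioblastoma cells in EMEM-type medium with 5% FCS under permanent exposure to 10–200 nM; plates fixed with glutaric dialdehyde at various times, stored cold, then crystal violet stained together; absorbance expressed as corrected T/C = (T − C0)/(C − C0) × 100 (%).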

The subject of assay [15] is U373 MG. The assay can be described thus: Antiproliferative activity against human U373 MG cells after 72 hrs. The conditions noted are these: U-373MG ATCC. In kind it is functional, cell-based. An outline of the steps: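 Human U-373 MG glioblastoma cells grown in EMEM with sodium pyruvate, gentamycin, NaHCO3, phenol red and 5% FCS. Exposure was continuous at 10, 50, 100 and 200 nM, with DMF in the controls. Plates were fixed with glutaric dialdehyde at intervals and stained together with crystal violet. Absorbance read at 578 nm; corrected T/C% = (T − C0)/(C − C0) × 100.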

The nature of assay [16]: Inhibition of tubulin polymerization at 5 uM by microplate assay. A digest of the protocol: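 Tubulin suspended in cold G-PEM buffer with 5% glycerol and depolymerised at 0 °C. It was added to compound that had been diluted 1:10 from DMSO stock into G-PEM in wells prewarmed to 37 °C. Turbidity was read at 355 nm every minute for 28–30 min at 37 °C. Solvent controls held 1% DMSO; colchicine (5 µM) and paclitaxel (2 µM) were run as references.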

The test system of assay [17] is HL-60. Nature of the assay: Induction of apoptosis in human HL60 cells assessed as caspase 3 activation at 100 nM after 24 hrs. In kind it is functional, cell-based. A digest of the protocol:
as §3

Assay [18] has as its system U373 MG. The assay can be described thus: Antiproliferative activity against human U373 MG cells at 10 nM. In kind it is functional, cell-based. The conditions noted are these: U-373MG ATCC. A digest of the protocol: as §4

For `CCCCc1ccc2[nH]c(-c3ccc(C(F)(F)F)cc3)c(/C=N/NC(=O)c3ccccn3)c2c1`, the IC50 (as a rule, the concentration at which inhibition is half-maximal) in assay [1] stood at 310 nM; in assay [2], 260 nM.

Consider `CCCCc1ccc2[nH]c(-c3ccc(OC)cc3)c(/C=N/NC(=O)c3ccccn3)c2c1`, for which the IC50 in assay [1] amounted to 160 nM; in [3] it was 213 nM; in assay [2], 34 nM. In addition, the 90% effect level in assay [3] (IC90) was put at 333 nM.

As to `CCCCc1ccc2[nH]c(-c3ccc(C(F)(F)F)cc3)c(/C=N/NC(=O)c3ccc(OC)cc3)c2c1`, the IC50 was 618 nM in [1] and 284 nM in [2].

Consider `CC[C@]1(O)C[C@H]2CN(CCc3c([nH]c4ccccc34)[C@@](C(=O)OC)(c3cc4c(cc3OC)N(C=O)[C@H]3[C@@](O)(C(=O)OC)[C@H](OC(C)=O)[C@]5(CC)C=CCN6CC[C@]43[C@@H]65)C2)C1` [VINCRISTINE], for which the IC50 in [1] came out at 2 nM; in [2], 6 nM. Moreover, the result in assay [4] was Active.

`CCCCc1ccc2[nH]c(-c3ccc(CC)cc3)c(/C=N/NC(=O)c3ccncc3)c2c1`: the values for the IC50 in assay [1] and in [2] were 150 nM and 80 nM, respectively.

With `COc1ccc(-c2[nH]c3ccc(C)cc3c2/C=N/NC(=O)c2ccncc2)cc1`, the IC50 in [1] was found to be 200 nM; in [2], 290 nM.

Regarding `CCCCc1ccc2[nH]c(-c3ccc(C(F)(F)F)cc3)c(/C=N/NC(=O)c3ccc(Cl)cc3)c2c1`, the IC50 in assay [1] is 1060 nM; in assay [2] it was 329 nM.

In the case of `CCCCc1ccc2[nH]c(-c3ccc(OC)cc3)c(/C=N/NC(=O)c3ccccc3)c2c1`, the outcome in assay [5] and in assay [6] was Active. The IC50 in [1] turned out to be 130 nM; in [2], 32 nM.

Regarding `CCCCc1ccc2[nH]c(-c3ccc(OC)cc3)c(/C=N/NC(=O)c3ccncc3)c2c1`, the IC50 in assay [1] worked out at 69 nM; in [2], 29 nM.

Turning to `COc1cc([C@@H]2c3cc4c(cc3[C@@H](O[C@@H]3O[C@@H]5CO[C@@H](C)O[C@H]5[C@H](O)[C@H]3O)[C@H]3COC(=O)[C@H]23)OCO4)cc(OC)c1O` [ETOPOSIDE], in assay [3], 315 nM corresponded to half-maximal inhibition (IC50). The Activity in assay [7] was found to be 3.37.

`CCCCc1ccc2[nH]c(-c3ccc(C(F)(F)F)cc3)c(/C=N/NC(=O)c3ccncc3)c2c1`: the result in assay [8] and in assay [9] was Active. In addition, the IC50 in assay [1] was found to be 100 nM; in [2], 94 nM.

For `CCCCc1ccc2[nH]c(-c3ccc(OC)cc3)c(/C=N/NC(=O)c3cccc(OC)c3)c2c1`, the IC50 in [2] was determined as 55 nM.

For `CCCCc1ccc2[nH]c(-c3ccc(C(F)(F)F)cc3)c(/C=N/NC(=O)c3cccnc3)c2c1`, the values for the IC50 in assay [1] and in assay [2] were 260 nM and 97 nM, respectively.

`CCCCc1ccc2[nH]c(-c3ccc(OC)cc3)c(/C=N/NC(=O)c3ccc(OC)cc3)c2c1`: the IC50 was 226 nM in assay [1] and 61 nM in assay [2].

The compound `CCCCc1ccc2[nH]c(-c3ccc(OC)cc3)c(/C=N/NC(=O)c3cccc(O)c3)c2c1` returned an IC50 in [2] of 30 nM.

For the compound `CCCCc1ccc2[nH]c(-c3ccc(C(F)(F)F)cc3)c(/C=N/NC(=O)c3ccc([N+](=O)[O-])cc3)c2c1`, the IC50 in assay [1] is 6340 nM; in assay [2] it was 2040 nM.

On to `CCCCc1ccc2[nH]c(-c3ccc(OC)cc3)c(/C=N/NC(=O)c3ccc(Cl)cc3)c2c1`, for which the figures for the IC50 in assay [1] and in [2] were 220 nM and 90 nM, respectively.

As to `CC(=O)O[C@H]1C(=O)[C@@]2(C)[C@H]([C@H](OC(=O)c3ccccc3)[C@]3(O)C[C@H](OC(=O)[C@H](O)[C@@H](NC(=O)c4ccccc4)c4ccccc4)C(C)=C1C3(C)C)[C@]1(OC(C)=O)CO[C@@H]1C[C@@H]2O`, the outcome in assay [10] was Active.

Regarding `CCCCc1ccc2[nH]c(-c3ccc(CC)cc3)c(/C=N/NC(=O)c3cccnc3)c2c1`, the IC50 in assay [1] stood at 100 nM; in [2], 53 nM.

For the compound `CCCCc1ccc2[nH]c(-c3ccc(C(F)(F)F)cc3)c(/C=N/NC(=O)c3ccccc3)c2c1`, the half-maximal inhibitory concentration (IC50) worked out at 460 nM in [1] and 300 nM in [2].

`CCCCc1ccc2[nH]c(-c3ccc(OC)cc3)c(/C=N/NC(=O)c3ccc(F)cc3)c2c1`: the outcome in [11], in [13] and in assay [14] was Active. The results for the IC50 in [1], in assay [3] and in assay [2] were 84 nM, 91 nM and 19 nM, respectively. Further, the outcome in assay [12] was inactive. Besides, in assay [3], the IC90 (commonly the point of the concentration-response curve where the effect stands at 90%) stood at 164 nM.

For the compound `C=C(C)[C@H]1Cc2c(ccc3c2O[C@@H]2COc4cc(OC)c(OC)cc4[C@@H]2C3=O)O1`, in [15], the result was Active.

Take `CCCCc1ccc2[nH]c(-c3ccc(OC)cc3)c(/C=N/NC(=O)c3ccccc3OC)c2c1`: the results for the IC50 in [1], in assay [3] and in [2] were 71 nM, 74 nM and 21 nM, respectively. This compound registered an IC90 in [3] of 142 nM. Moreover, in assay [13], the outcome was Active.

Consider `COc1cc2c(c(OC)c1OC)-c1ccc(OC)c(=O)cc1[C@@H](NC(C)=O)CC2`, for which the outcome in assay [16] was Active.

As to `CCCCc1ccc2[nH]c(-c3ccc(OC)cc3)c(/C=N/NC(=O)c3ccc([N+](=O)[O-])cc3)c2c1`, the IC50 in [1] is 312 nM; in [2], 115 nM.

Take `CCCCc1ccc2[nH]c(-c3ccc(OC)cc3)c(/C=N/NC(=O)c3cccnc3)c2c1`: the outcome in assay [17], in assay [11] and in assay [18] was Active. The IC50 in [1] came out at 75 nM; in assay [3], 50 nM; in assay [2] it was 35 nM. Besides, in [3], the 90% effect level (IC90) was put at 115 nM.

Consider `CCCCc1ccc2[nH]c(-c3ccc(OC)cc3)c(/C=N/O)c2c1`, for which the IC50 in [1] is 212 nM; in assay [2], 40 nM.
